Data as given in PubChem BioAssay AID719 (SRMLSC, 2007).
The whole screen tested about 85,000 compounds, of which about 940 (1.1%) were called active. This is one part of a sample in which actives are shown more often than they occur. Unmarked numbers belong to inactive results.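 Rule for the calls: active = viability at or below 50% in the single dose screen; inactive = viability above 50%.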

Experiment: antiproliferative effect on LL 47 fibroblasts – human, LL 47 cells, CellTiter-Glo luminescence, primary screen (AID 719);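 note: compound exposure lasted 72 h before the ATP readout; 100% = median luminescence of untreated cell-only wells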
Conditions: LL 47 human lung fibroblast viability, ATP luminescence; at 10 µM; active compounds read low
Outline: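 Material: human LL 47 lung fibroblast cells; quantity: 1,150 cells/well; medium: IMEM plus 15% FBS; doses: 0.1% DMSO in all compound wells; timing: overnight attachment after seeding, then 72 h compound exposure at 37 °C; detection: CellTiter-Glo luminescence; measure: % viability of median cell-only signal; controls: cell-only wells, no compound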

Structure (SMILES) | viability
N=c1c2c(-c3ccccc3)c(-c3ccccc3)n(Cc3ccccc3)c2ncn1CCCO | 39% (active)
Cc1ccc(-c2cc(C(=O)NCC3CCCO3)c3ccccc3n2)o1 (stereo unspecified) | 98.3%
COc1ccc(-c2cc(C(F)(F)F)nc(S(C)(=O)=O)n2)cc1OC | 2.93% (active)
CCOC(=O)c1sc(NC(=O)c2ccncc2)nc1C | 98.9%
COc1ccccc1N1CCN(Cc2nnnn2CCc2ccccc2)CC1 | 101%
Cc1ccccc1-n1c(C)cc(/C=C2\NC(=O)NC2=O)c1C | 77.2%
COC(=O)c1ccc(NC(=O)C23CC4CC(C2)CC(n2cnc(Cl)n2)(C4)C3)cc1 | 96.5%
Cc1cccc2nc(CSc3nc4[nH]ncc4c(=O)n3-c3cccc(Cl)c3)cc(=O)n12 | 68.1%
CC1(C)CCc2nc(SCc3ccccc3)c(C#N)cc2C1 | 95.3%
CCCn1c(C(Cc2ccccc2)NC(=O)COC)nc2ccccc21 (stereo unspecified) | 93.2%
CO/N=C(/CS(=O)(=O)c1ccc(Br)cc1)c1ccc(OC)cc1 | 90.9%
O=C1C=C(c2ccc(Cl)cc2)C(=O)N1Nc1ccccc1 | 49.3% (active)
CCOC(=O)c1c(NC(=O)CCl)sc(C(=O)N(CC)CC)c1C | 28% (active)
CN1CCN(CCCNC(=O)c2cc3c(=O)oc4ccccc4c3s2)CC1 | 105%
CCOC(=O)c1sc(NC(=O)CCN2CCOCC2)c(C(=O)OCC)c1C | 80.1%
O=C(CCN1C(=O)c2ccccc2C1=O)NCCN1CCOCC1 | 104%
O=C(/C=C/c1ccc(Cl)cc1Cl)c1cccnc1 | 79%
O=C(C(NS(=O)(=O)c1cccc2nsnc12)c1ccccc1)N1CCN(c2ccccc2)CC1 (stereo unspecified) | 94.9%

Structure (SMILES) | viability
Cc1cc(O)cc(O)c1C(=O)Cc1cnn(-c2ccccc2)c1 | 98.6%
c1ccc2c(c1)C(=NC1CCCCC1)NC2=NC1CCCCC1 | 40.6% (active)
CCCc1[nH]nc2c1C(c1ccc(OC)c(Cn3nc(C)c(Br)c3C)c1)C(C#N)=C(N)O2 (stereo unspecified) | 95.9%
Cc1ccc(N(Cc2ccc(C(=O)Nc3ccccc3C(=O)NCc3ccco3)cc2)S(C)(=O)=O)cc1C | 97%
Cc1cc2c(c(=O)n1Cc1ccco1)C(c1ccccc1)C(C#N)=C(N)O2 (stereo unspecified) | 107%
O=C(Nc1ccccc1-c1nnn(CC(=O)N2CCCc3ccccc32)n1)c1cccc(Cl)c1 | 52.5%
CC1(C)CC(=O)C=C(N2CCCC2)C1 | 112%
O=C1Nc2ccccc2C12Nc1ccccc1S2 (stereo unspecified) | 92.1%
CC1CN(S(=O)(=O)c2ccccc2)C(C)CN1S(=O)(=O)c1ccccc1 (stereo unspecified) | 93.9%
COc1cccc2sc(Nc3nc(C)c(C(C)=O)s3)nc12 | 26.9% (active)
COc1ccc(Nc2ncc(C(=O)N3CCN(c4ccccc4OC)CC3)c3ccccc23)cc1 | 100%
CCOc1ccc2c(c1)C(c1ccc(C)cc1)=NNC(c1ccc(C)cc1)=N2 | 75.9%
CC(C)N1C(=S)SC(C)(C)C1n1oc(=O)n(-c2ccc(Cl)c(Cl)c2)c1=O (stereo unspecified) | 87.5%
CC(=O)c1sc(NC(=O)c2ccc(C)cc2)nc1C | 105%
COc1ccc(N2CCN(Cc3ccc(Br)s3)CC2)cc1 | 100%
CC(C)CC(N=C1NC(C)(C)Cc2ccccc21)C(=O)O (stereo unspecified) | 111%
O=C(CCn1c(SCC(=O)c2ccccc2)nc2ccccc2c1=O)NCc1ccc(F)cc1 | 103%
O=C(NCCN1CCN(Cc2ccccc2)CC1)c1cc2c(=O)[nH]c3ccccc3c2s1 | 42.8% (active)
